According to ChEMBL document CHEMBL1140307, “Design and synthesis of alpha-aryloxyphenylacetic acid derivatives: a novel class of PPARalpha/gamma dual agonists with potent antihyperglycemic and lipid modulating activity” (J Med Chem, 2005):
Values joined by “and” are separate entries in the source; they are usually repeats but may differ in a detail not shown here. Equal values may be shown once.

What was measured:
[1] = Area under concentration time curve of compound when administered perorally at a dose of 2 mg/kg to dogs; assay type: ADME, organism-based, Canis lupus familiaris; design: dose 2 mg/kg, route oral; conditions: dog, in vivo, po
Summary of the method: (§1)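 Male Sprague-Dawley rats (n = 3) and male adult Beagle dogs (n = 4) were fasted overnight. They received either a 2 mg/kg oral gavage dose or a 0.5 mg/kg IV bolus. Blood was drawn into heparin tubes from a femoral arterial cannula (rat) or the jugular vein (dog) at set time points. Plasma was acidified with 0.5 M formate pH 3.0, stored at -70 °C and quantified by LC-MS/MS.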

[2] = target: T1, Peroxisome proliferator-activated receptor gamma (Homo sapiens, UniProt P37231); test: In vitro binding affinity for human PPAR gamma
T1 sequence (P37231 whole entry): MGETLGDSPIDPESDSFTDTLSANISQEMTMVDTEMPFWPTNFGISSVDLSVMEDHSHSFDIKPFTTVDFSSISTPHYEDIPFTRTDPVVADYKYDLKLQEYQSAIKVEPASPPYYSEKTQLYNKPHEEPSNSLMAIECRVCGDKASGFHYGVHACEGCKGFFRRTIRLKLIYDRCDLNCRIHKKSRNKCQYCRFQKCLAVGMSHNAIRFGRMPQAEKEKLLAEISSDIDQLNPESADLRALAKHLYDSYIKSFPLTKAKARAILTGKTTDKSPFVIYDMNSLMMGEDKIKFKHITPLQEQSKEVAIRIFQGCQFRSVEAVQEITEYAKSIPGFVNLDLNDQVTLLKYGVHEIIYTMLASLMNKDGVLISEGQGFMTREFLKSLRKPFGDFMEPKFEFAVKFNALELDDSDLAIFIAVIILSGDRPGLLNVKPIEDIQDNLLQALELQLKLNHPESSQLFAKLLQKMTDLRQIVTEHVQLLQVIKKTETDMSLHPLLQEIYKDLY

Cricetinae gen. sp. [3] = test: Effect (10 mpk) on serum cholesterol in hamster; assay type: functional
Summary of the method: (§2)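 Male Golden Syrian hamsters on normal rodent chow, dosed orally with test compound (9 days per table legend). Serum total cholesterol and triglyceride were measured in mg/dL. Values are group means, expressed as % change versus the vehicle-treated control group.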

Cricetinae gen. sp. [4] = test: Percentage change in the serum triglyceride upon administration of compound (3 mpk) in hamster; assay type: functional
Summary of the method: (§3)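 Male Golden Syrian hamsters were fed normal rodent chow and dosed orally once daily with compound. Serum total cholesterol and triglyceride were measured and expressed as percent change versus vehicle controls.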

[5] = Oral bioavailability in dog; assay type: ADME, organism-based, Canis lupus familiaris; conditions: in vivo; summary of the method: as §1
[6] = Area under concentration time curve of compound when administered perorally at a dose of 2 mg/kg to rats; assay type: ADME, organism-based; design: dose 2 mg/kg, route oral; conditions: rat, in vivo, po; summary of the method: as §1
[7] = target: T2, Peroxisome proliferator-activated receptor alpha (Homo sapiens, UniProt Q07869); test: Agonist response against human PPAR alpha in transactivation assay
T2 sequence (Q07869 whole entry): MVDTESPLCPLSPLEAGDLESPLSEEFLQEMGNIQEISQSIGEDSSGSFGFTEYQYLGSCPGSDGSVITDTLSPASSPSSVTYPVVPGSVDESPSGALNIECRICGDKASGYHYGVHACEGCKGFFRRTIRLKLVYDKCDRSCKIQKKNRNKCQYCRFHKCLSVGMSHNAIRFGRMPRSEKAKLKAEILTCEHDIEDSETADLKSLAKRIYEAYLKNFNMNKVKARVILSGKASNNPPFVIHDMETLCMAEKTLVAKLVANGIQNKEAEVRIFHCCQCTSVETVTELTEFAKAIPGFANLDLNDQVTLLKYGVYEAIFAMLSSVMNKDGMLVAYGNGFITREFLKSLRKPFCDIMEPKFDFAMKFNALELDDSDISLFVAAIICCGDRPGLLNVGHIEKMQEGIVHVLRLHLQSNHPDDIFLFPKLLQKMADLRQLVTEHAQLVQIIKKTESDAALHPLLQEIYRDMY

Mesocricetus auratus = species on record: Mesocricetus auratus; test: Effect (3 mpk) on serum triglyceride in hamster
Cricetinae gen. sp. [8] = test: Percentage change in the serum cholesterol upon administration of compound (10 mpk) in hamster; assay type: functional; summary of the method: as §3
Cricetinae gen. sp. [9] = test: Percentage change in the serum cholesterol upon administration of compound (3 mpk) in hamster; assay type: functional; summary of the method: as §3
[10] = Half life when administered intravenously at a dose of 0.5 mg/kg to rats; assay type: ADME, organism-based; design: dose 0.5 mg/kg, route intravenous; conditions: rat, in vivo, iv; summary of the method: as §1
[11] = target: T2, Peroxisome proliferator-activated receptor alpha; test: In vitro binding affinity for human PPAR alpha
[12] = target: T1, Peroxisome proliferator-activated receptor gamma; test: Agonist response against human PPAR gamma in transactivation assay; assay type: functional
Cricetinae gen. sp. [13] = test: Effect (3 mpk) on serum cholesterol in hamster; assay type: functional; summary of the method: as §2
[14] = Oral bioavailability in rat; assay type: ADME, organism-based; conditions: in vivo; summary of the method: as §1
[15] = Half life when administered intravenously at a dose of 0.5 mg/kg to dogs; assay type: ADME, organism-based, Canis lupus familiaris; design: dose 0.5 mg/kg, route intravenous; conditions: dog, in vivo, iv; summary of the method: as §1

CCCc1cc(C(=O)CC)cc(CCC)c1O[C@H](C(=O)O)c1ccc(C(C)C)cc1
AUC [1]: 70.5 µM·h
IC50 [2]: 0.075 µM
Cholesterol level (Cricetinae gen. sp. [3]): 86 mg/dL
Triglyceride level (Cricetinae gen. sp. [3]): 236 mg/dL
Change (Cricetinae gen. sp. [4]): -22%
bioavailability [5]: 85%
AUC [6]: 154 µM·h
EC50 [7]: 0.056 µM
Triglyceride level (Mesocricetus auratus): 259 mg/dL
Change (Cricetinae gen. sp. [8]): -33% and -29% and -17.5%
Change (Cricetinae gen. sp. [9]): -32%
half-life [10]: 6.1 h
IC50 [11]: 0.023 µM
EC50 [12]: 0.15 µM
Cholesterol level (Cricetinae gen. sp. [13]): 88 mg/dL
bioavailability [14]: 65%
half-life [15]: 2.5 h
